The values that follow come from ChEMBL document CHEMBL5390308, “Stapling Amantadine to Melanostatin Neuropeptide: Discovery of Potent Positive Allosteric Modulators of the D2 Receptors” (ACS Med Chem Lett, 2023).

As a reminder, the logP is the decadic logarithm of the partition coefficient of the neutral form, usually between octanol and water. The Emax is the maximal effect, on the per cent scale that the assay sets. The term EC50 denotes the concentration at which the effect is half-maximal.

Data set [1] in a line: Lipophilicity, logP of the compound in Octan-1-ol/water by shake-flask method. It is filed as physicochemical.
A short description of data set [2]: Neurotoxicity in human SH-SY5Y cells at 200 uM incubated for 48 hrs by MTT assay relative to control. It is filed as functional. The essentials:
(§1)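 SH-SY5Y neuroblastoma cells differentiated 6 days with retinoic acid and TPA. Exposed 48 h to compound at 200 μM dissolved in DMSO (0.5% final), with 6-OHDA at 125 μM in PBS as positive control. MTT reduction read-out as % of control. 14–16 wells from 4 independent experiments, mean ± SD; ANOVA with Tukey post hoc test.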
(In general: Formazan colour is commonly taken as a measure of viable cells.)

The target in data set [3] is T1, D(2) dopamine receptor (Homo sapiens, UniProt P14416). In words: Positive allosteric modulator activity at human dopamine D2 receptor expressed in CHO cells assessed as reduction in forskolin-stimulated cAMP level by measuring maximum efficacy at 0.01 nM preincubated for 10 mins followed by forskolin addition measured after 5 mins in presence of dopamine by HTRF assay relative to control. The conditions noted are these: filed as positive allosteric modulator, time 15.0 min. Type of data set: functional, cell-based. In a few lines:
(§2)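 Dopamine concentration–response curves run alone or with a fixed compound concentration (0.01 or 1 nM) in human D2R-expressing CHO cells. Forskolin-stimulated cAMP inhibition read by HTRF. Dopamine EC50 and Emax derived from the curves. Three independent experiments in duplicate, mean ± SD.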
A general note: Changes in cAMP serve as a functional read-out for many G protein-coupled receptors.

Data set [4] addresses T1, D(2) dopamine receptor. The data set is described as follows: Positive allosteric modulator activity at human dopamine D2 receptor expressed in CHO cells assessed as reduction in forskolin-stimulated cAMP level at 1 nM preincubated for 10 mins followed by forskolin addition measured after 5 mins in presence of dopamine by HTRF assay. It is filed as functional, cell-based. Particulars: time 15.0 min. The essentials: as §2

Data set [5] deals with T1, D(2) dopamine receptor. The data set is described as follows: Positive allosteric modulator activity at human dopamine D2 receptor expressed in CHO cells assessed as fold increase in dopamine potentiation by measuring reduction of forskolin-stimulated cAMP level at 0.01 nM preincubated for 10 mins followed by forskolin addition measured after 5 mins in presence of dopamine by HTRF assay. The conditions noted are these: filed as positive allosteric modulator, time 15.0 min. It is filed as functional, cell-based. In a few lines:
as §2

For data set [6], the target named is T1, D(2) dopamine receptor. The data set is described as follows: Agonist activity at human dopamine D2 receptor expressed in CHO cells assessed as reduction in forskolin-stimulated cAMP level at 1 to 1000 nM preincubated for 10 mins followed by forskolin addition measured after 5 mins by HTRF assay. Type of data set: functional, cell-based. Particulars: dose 1-1000 nM, time 15.0 min. The essentials: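 Agonist mode, without dopamine, in CHO cells expressing human D2R. Compound tested at 1 nM to 1 μM, with dopamine as positive control. Read-out is inhibition of forskolin-stimulated cAMP accumulation by HTRF. Mean ± standard deviation of three independent measurements.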

The target in data set [7] is T1, D(2) dopamine receptor. The data set is described as follows: Positive allosteric modulator activity at human dopamine D2 receptor expressed in CHO cells assessed as reduction in forskolin-stimulated cAMP level preincubated for 10 mins followed by forskolin addition measured after 5 mins in presence of dopamine by HTRF assay (reference value: 87.08 +/- 24.87 nM). It is filed as functional, cell-based. In a few lines: as §2

Data set [8] has as its target T1, D(2) dopamine receptor. In words: Positive allosteric modulator activity at human dopamine D2 receptor expressed in CHO cells assessed as reduction in forskolin-stimulated cAMP level at 0.01 nM preincubated for 10 mins followed by forskolin addition measured after 5 mins in presence of dopamine by HTRF assay relative to control. It is filed as functional, cell-based. Set-up: scale not given: the % may be the effect or the level left. Particulars: time 15.0 min. In a few lines: (§3)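 CHO cells expressing human D2R, assayed in the presence of 0.1 μM dopamine. Compounds screened between 0.01 nM and 10 μM. Inhibition of forskolin-stimulated cAMP measured by HTRF and expressed as % increase over the 0.1 μM dopamine effect. Mean ± SD of three independent measurements; Student's t-test, p < 0.05.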

The test system of the next data set is SH-SY5Y. The data set is described as follows: Neurotoxicity in human SH-SY5Y cells at 200 uM incubated for 48 hrs by MTT assay. Type of data set: functional, cell-based. In a few lines:
as §1

Data set [9] can be described thus: Neurotoxicity in human SH-SY5Y cells at 125 uM incubated for 48 hrs by MTT assay relative to control. It is filed as functional. The essentials:
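SH-SY5Y cells pre-differentiated 6 days with retinoic acid and TPA. 6-OHDA freshly prepared in sterile PBS, tested at 125 μM for 48 h; DMSO-solubilised test agents were run alongside (DMSO 0.5% final). Viability read by MTT reduction, expressed as % of control. 14–16 wells, 4 independent experiments; ANOVA with Tukey post hoc versus control.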

The target in data set [10] is T1, D(2) dopamine receptor. In words: Positive allosteric modulator activity at human dopamine D2 receptor expressed in CHO cells assessed as reduction in forskolin-stimulated cAMP level by measuring maximum efficacy at 1 nM preincubated for 10 mins followed by forskolin addition measured after 5 mins in presence of dopamine by HTRF assay relative to control. The conditions noted are these: filed as positive allosteric modulator, time 15.0 min. Type of data set: functional, cell-based. The essentials:
as §2

In data set [11] the target is T1, D(2) dopamine receptor. The data set is described as follows: Positive allosteric modulator activity at human dopamine D2 receptor expressed in CHO cells assessed as reduction in forskolin-stimulated cAMP level at 0.01 nM preincubated for 10 mins followed by forskolin addition measured after 5 mins in presence of dopamine by HTRF assay. It is filed as functional, cell-based. Particulars: time 15.0 min. In a few lines:
as §3

Data set [12] deals with T1, D(2) dopamine receptor. The data set is described as follows: Positive allosteric modulator activity at human dopamine D2 receptor expressed in CHO cells assessed as fold increase in dopamine potentiation by measuring reduction of forskolin-stimulated cAMP level at 1 nM preincubated for 10 mins followed by forskolin addition measured after 5 mins in presence of dopamine by HTRF assay. Type of data set: functional, cell-based. Particulars: filed as positive allosteric modulator, time 15.0 min. The essentials: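 CHO cells stably expressing human D2R. Dopamine concentration–response curves were run with or without modulator at a fixed concentration. D2R activation was read as inhibition of forskolin-stimulated cAMP accumulation by HTRF. The fold shift was derived from DA EC50 values, with Emax also fitted. Three independent experiments, each in duplicate, mean ± SD.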

Data set [13] concerns the target T1, D(2) dopamine receptor. The data set is described as follows: Positive allosteric modulator activity at human dopamine D2 receptor expressed in CHO cells assessed as reduction in forskolin-stimulated cAMP level by measuring maximum efficacy at 10 nM preincubated for 10 mins followed by forskolin addition measured after 5 mins in presence of dopamine by HTRF assay relative to control. It is filed as functional, cell-based. The arrangement: scale not given: the % may be the effect or the level left. Particulars: time 15.0 min. In a few lines:
as §3

The source made the active and inactive calls. No cut-off for these calls is given here. Where a SMILES comes first, the peptide text is derived from it.

T1 sequence (P14416 whole entry): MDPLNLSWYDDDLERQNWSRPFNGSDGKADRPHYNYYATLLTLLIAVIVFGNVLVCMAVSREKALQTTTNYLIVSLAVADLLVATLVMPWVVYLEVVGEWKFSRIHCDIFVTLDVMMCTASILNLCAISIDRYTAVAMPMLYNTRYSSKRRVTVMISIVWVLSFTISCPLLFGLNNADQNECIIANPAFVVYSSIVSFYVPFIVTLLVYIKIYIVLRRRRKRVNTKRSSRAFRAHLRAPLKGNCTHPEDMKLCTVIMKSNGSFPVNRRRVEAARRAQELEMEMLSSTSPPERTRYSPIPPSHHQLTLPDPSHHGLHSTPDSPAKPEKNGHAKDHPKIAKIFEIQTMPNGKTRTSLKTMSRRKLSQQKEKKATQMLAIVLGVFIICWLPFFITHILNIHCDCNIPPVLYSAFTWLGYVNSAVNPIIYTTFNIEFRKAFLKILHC

With `CC(C)C[C@H](NC(=O)[C@@H]1CCCN1C(=O)OC(C)(C)C)C(=O)NCC(=O)NC12CC3CC(CC(C3)C1)C2`, in [1], the logP is 2.62. In addition, the figures for the Activity (in data set [2]; on D(2) dopamine receptor [8]) were 89.73% and 15.3%, respectively. For the same compound, on D(2) dopamine receptor [3], the Emax amounted to 100%. Further, the result at D(2) dopamine receptor [4] and at D(2) dopamine receptor [6] was inactive. Also, at D(2) dopamine receptor [5], the fold change (FC) is 4.9. For the same compound, at D(2) dopamine receptor [7], the EC50 came to 17.8 nM.
As for `CC(C)C[C@H](NC(=O)[C@@H]1CCCN1)C(=O)NCC(=O)NC12CC3CC(CC(C3)C1)C2`, the maximal response (Emax) at D(2) dopamine receptor [3] was 100%. The result at D(2) dopamine receptor [4], with SH-SY5Y and on D(2) dopamine receptor [6] was inactive. In addition, the fold change (FC) at D(2) dopamine receptor [5] came to 3.3. The EC50 on D(2) dopamine receptor [7] came to 26.4 nM. For the same compound, the Activity at D(2) dopamine receptor [8] came to 10.3%.
In data set [9], `NCCc1cc(O)c(O)cc1O` [OXIDOPAMINE] yielded an Activity of 58.27%.
For the compound `CC(C)C[C@H](NC(=O)[C@@H]1CCCN1)C(=O)NCC(N)=O` (H-Pro-Leu-Gly-NH2), the Emax on D(2) dopamine receptor [10] was determined as 100%. The logP in [1] is -0.56. Besides, the Activity in data set [2] stood at 94.09%; on D(2) dopamine receptor [13] it was 31.9%. The outcome at D(2) dopamine receptor [11] was inactive. Moreover, the fold change (FC) at D(2) dopamine receptor [12] was determined as 3.7.
